Experimental findings from ChEMBL document CHEMBL1152836, “10H-Phenothiazines: a new class of enzyme inhibitors for inflammatory diseases” (Eur J Med Chem, 2009) are described below.

A short description of experiment [1]: Inhibition of prostaglandin synthetase. In short, it runs like this:
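Isolated soya bean lipoxygenase was the enzyme source. Arachidonic acid metabolites (prostaglandin E, leukotrienes) were analysed by reverse-phase ODS-18 HPLC with acetonitrile:water 70:30 mobile phase, detection at 280 nm. IC50 is the substrate concentration giving 50% inhibition. Values are the average of three independent experiments (n = 3).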

Experiment [2] is described as follows: Inhibition of phosphodiesterase assessed as production of inorganic phosphate. In outline:
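Activity measured as inorganic phosphate released with 5'-nucleotidase present in excess. IC50 is the substrate concentration giving 50% inhibition of enzyme activity. Values are the average of three independent experiments (n = 3).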

A short description of experiment [3]: Inhibition of superoxide dismutase assessed as inhibition of superoxide generation by spectrophotometry. In short, it runs like this:
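Superoxide generation measured in a cell-membrane-free system by spectrophotometry at 340 nm. IC50 is the substrate concentration giving 50% inhibition of enzyme activity. Values are the average of three independent experiments (n = 3).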

The target of experiment [4] is Glutathione hydrolase 1 proenzyme (Homo sapiens, UniProt P19440). Briefly: Inhibition of gamma-glutamyltranspeptidase by colorimetric assay. In outline: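 Colorimetric read-out at 405 nm by a standard procedure. IC50 is the substrate concentration giving 50% inhibition of enzyme activity. Values are the average of three independent experiments (n = 3).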
Sequence of Glutathione hydrolase 1 proenzyme (P19440 1-380 limits assumed): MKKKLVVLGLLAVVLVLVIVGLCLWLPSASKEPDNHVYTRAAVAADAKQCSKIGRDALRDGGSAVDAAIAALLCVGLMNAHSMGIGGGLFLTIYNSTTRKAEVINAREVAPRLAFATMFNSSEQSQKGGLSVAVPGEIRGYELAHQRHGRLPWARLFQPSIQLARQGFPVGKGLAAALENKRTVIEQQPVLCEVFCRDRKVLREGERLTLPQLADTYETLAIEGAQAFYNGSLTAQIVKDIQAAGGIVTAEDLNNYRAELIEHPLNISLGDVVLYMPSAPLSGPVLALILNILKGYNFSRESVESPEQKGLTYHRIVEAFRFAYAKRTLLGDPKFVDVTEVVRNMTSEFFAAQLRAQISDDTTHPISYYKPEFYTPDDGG
Sequence of Glutathione hydrolase 1 proenzyme (P19440 381-569 limits assumed): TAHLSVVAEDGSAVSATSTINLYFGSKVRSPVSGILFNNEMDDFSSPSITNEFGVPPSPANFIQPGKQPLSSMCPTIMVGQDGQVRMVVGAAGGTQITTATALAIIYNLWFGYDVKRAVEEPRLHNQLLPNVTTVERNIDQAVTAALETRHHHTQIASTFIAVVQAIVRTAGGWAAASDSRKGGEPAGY

As usually defined, the IC50 is the point on the concentration scale where inhibition reaches its midpoint. `CNC(=O)C1=C(C)C2=C(Nc3ccccc3S2)C(C(=O)NC)C1c1ccccc1` (stereo not drawn): the IC50 was determined as 18 µM in experiment [1], 16 µM in experiment [2], 15 µM in experiment [3] and 20 µM in experiment [4].

In the case of `CNC(=O)C1=C(C)C2=C(Nc3ccccc3S2)C(C(=O)NC)C1c1ccc(Cl)cc1` (stereo not drawn), the concentration for half-maximal inhibition (IC50) in experiment [1] is 28 µM; in experiment [2], 26 µM; in experiment [3], 31 µM; in experiment [4] it was over 35 µM.

Regarding `CNC(=O)c1c(C)c2c(c(C(=O)NC)c1-c1ccc(OC)cc1)Nc1ccccc1S2`, the IC50 in experiment [1] is 18 µM; in experiment [2], 22 µM; in experiment [3], 19 µM; in experiment [4], 21 µM.

Consider `CC(=O)Oc1ccccc1C(=O)O` [ASPIRIN], for which the IC50 in experiment [1] worked out at 24 µM; in experiment [2] it was 22 µM; in experiment [3], 28 µM; in experiment [4] it was 36 µM.

For the compound `CNC(=O)C1=C(C)C2=C(Nc3ccccc3S2)C(C(=O)NC)C1c1ccccc1Cl` (stereo not drawn), the half-inhibitory concentration (IC50) in experiment [1] stood at 16 µM; in experiment [2], 13 µM; in experiment [3], 18 µM; in experiment [4], 19 µM.

For the compound `CNC(=O)c1c(C)c2c(c(C(=O)NC)c1-c1ccccc1)Nc1ccccc1S2`, the IC50 was found to be 18 µM in experiment [1], 14 µM in experiment [3] and 20 µM in experiment [4].

Regarding `CNC(=O)C1=C(C)C2=C(Nc3ccccc3S2)C(C(=O)NC)C1c1ccc2c(c1)OCO2` (stereo not drawn), the IC50 is 28 µM in experiment [1], over 30 µM in experiment [2], over 30 µM in experiment [3] and over 30 µM in experiment [4].

For the compound `CNC(=O)C1=C(C)C2=C(Nc3ccccc3S2)C(C(=O)NC)C1c1ccc([N+](=O)[O-])cc1` (stereo not drawn), the concentration for half-maximal inhibition (IC50) is 28 µM in experiment [1], over 30 µM in experiment [2], 32 µM in experiment [3] and 36 µM in experiment [4].

Take `CNC(=O)C1=C(C)C2=C(Nc3ccccc3S2)C(C(=O)NC)C1c1ccccc1OC` (stereo not drawn): the IC50 was 20 µM in experiment [1], over 30 µM in experiment [2], over 30 µM in experiment [3] and over 30 µM in experiment [4].

For `CNC(=O)C1=C(C)C2=C(Nc3ccccc3S2)C(C(=O)NC)C1c1ccccc1C` (stereo not drawn), the IC50 is 21 µM in experiment [1], 18 µM in experiment [2], 17 µM in experiment [3] and 22 µM in experiment [4].

With `CNC(=O)c1c(C)c2c(c(C(=O)NC)c1-c1ccccc1Cl)Nc1ccccc1S2`, the half-inhibitory concentration (IC50) was 15 µM in experiment [1], 15 µM in experiment [2], 20 µM in experiment [3] and 18 µM in experiment [4].

Consider `CNC(=O)c1c(C)c2c(c(C(=O)NC)c1-c1ccccc1C)Nc1ccccc1S2`, for which the half-inhibitory concentration (IC50) amounted to 21 µM in experiment [1], 18 µM in experiment [2], 18 µM in experiment [3] and 25 µM in experiment [4].

Turning to `CNC(=O)C1=C(C)C2=C(Nc3ccccc3S2)C(C(=O)NC)C1c1ccc(OC)cc1` (stereo not drawn), the IC50 amounted to 20 µM in experiment [1], 21 µM in experiment [2], 18 µM in experiment [3] and 25 µM in experiment [4].

Take `CNC(=O)c1c(C)c2c(c(C(=O)NC)c1-c1ccc3c(c1)OCO3)Nc1ccccc1S2`: the half-inhibitory concentration (IC50) in experiment [1] was 24 µM; in experiment [2], 20 µM; in experiment [3] it was 20 µM; in experiment [4], 18 µM.

For the compound `CNC(=O)c1c(C)c2c(c(C(=O)NC)c1-c1ccc(Cl)cc1)Nc1ccccc1S2`, the IC50 in experiment [1] is 23 µM; in experiment [2], 18 µM; in experiment [3] it was 18 µM; in experiment [4], 20 µM.

On to `CNC(=O)c1c(C)c2c(c(C(=O)NC)c1-c1ccccc1OC)Nc1ccccc1S2`, for which the IC50 is 22 µM in experiment [1], 25 µM in experiment [2], over 30 µM in experiment [3] and 28 µM in experiment [4].
